Reference: ChEMBL document CHEMBL3992564, “Design and synthesis of novel, potent and selective hypoxanthine analogs as adenosine A1 receptor antagonists and their biological evaluation” (Bioorg Med Chem, 2017)
In brackets after ≈: the same amount, converted by molar mass.

How the values were obtained:
Adenosine receptor A1 = molecular target: T1, Adenosine receptor A1 (Homo sapiens, UniProt P30542); experiment: Displacement of [3H]DPCPX from human adenosine A1 receptor expressed in HEK293 cell membranes after 90 mins
T1 sequence (P30542 whole entry): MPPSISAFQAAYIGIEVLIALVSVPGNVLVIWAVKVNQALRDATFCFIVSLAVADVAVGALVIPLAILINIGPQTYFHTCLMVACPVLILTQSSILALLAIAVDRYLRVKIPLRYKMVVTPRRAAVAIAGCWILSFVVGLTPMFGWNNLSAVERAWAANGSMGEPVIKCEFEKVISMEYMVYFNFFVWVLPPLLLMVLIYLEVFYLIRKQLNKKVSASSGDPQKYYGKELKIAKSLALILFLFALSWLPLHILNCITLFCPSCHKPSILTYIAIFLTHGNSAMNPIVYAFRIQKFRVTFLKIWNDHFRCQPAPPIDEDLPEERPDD

Adenosine receptor A2a = Adenosine receptor A2a (Homo sapiens, UniProt P29274); experiment: Displacement of [3H]ZM241385 from human adenosine A2A receptor expressed in HEK293 cell membranes after 90 mins
Procedure, shortened: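 Membranes from HEK-293 cells stably transfected with human receptor, pre-treated with adenosine deaminase. Radioligands: 1 nM [3H]DPCPX (A1), 1 nM [3H]ZM241385 (A2A), 1.6 nM [3H]MRS-1754 (A2B), 2 nM [3H]HEMADO (A3). Buffers: Tris pH 7.4 (A1, A2A, A3) or pH 6.5 (A2B), with ADA. Incubated 90 min at room temperature, then filtered. Nonspecific binding defined with 100 µM NECA. Ki from 8 concentrations run in triplicate.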

Adenosine receptor A2b = molecular target: T2, Adenosine receptor A2b (Homo sapiens, UniProt P29275); experiment: Antagonist activity at human adenosine A2B receptor expressed in HEK293 cells assessed as reduction in NECA-induced increase in cAMP level preincubated for 15 mins followed by NECA addition measured after 15 mins by HTRF assay; type: functional, cell-based
T2 sequence (P29275 whole entry): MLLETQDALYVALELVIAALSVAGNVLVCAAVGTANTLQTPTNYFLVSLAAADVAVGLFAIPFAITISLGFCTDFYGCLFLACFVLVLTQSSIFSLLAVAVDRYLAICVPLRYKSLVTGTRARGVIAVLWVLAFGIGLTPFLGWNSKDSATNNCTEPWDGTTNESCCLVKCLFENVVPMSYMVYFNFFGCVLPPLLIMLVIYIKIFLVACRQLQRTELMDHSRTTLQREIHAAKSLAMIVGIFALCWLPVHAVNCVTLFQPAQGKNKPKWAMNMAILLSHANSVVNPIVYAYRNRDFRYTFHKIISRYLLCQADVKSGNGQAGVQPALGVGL
Procedure, shortened: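 Overnight HEK-A1 or HEK-A2B cultures were treated with 1 U/mL ADA for 90 min at 37°C. Compound was added for 15 min, then agonist for 15 min (1 nM CPA for A1; 70 nM NECA for A2B) at room temperature in incomplete DMEM with ADA. Rolipram (20 µM) was included for A1 only. cAMP was read by HTRF.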

Liver [1] = experiment: Metabolic stability in rat liver microsomes assessed as metabolic rate measured after 30 mins in presence of NADPH; type: ADME, microsome; conditions: 0.5 h
Liver [2] = experiment: Metabolic stability in human liver microsomes assessed as metabolic rate measured after 30 mins in presence of NADPH; type: ADME, microsome; conditions: 0.5 h
[3] = Metabolic stability in rat liver microsomes assessed as parent compound remaining measured after 30 mins in presence of NADPH; type: ADME, microsome; conditions: read-out: Stability
[4] = Metabolic stability in human liver microsomes assessed as parent compound remaining measured after 30 mins in presence of NADPH; type: ADME, microsome; conditions: read-out: Stability
CYP1A2 = molecular target: T3, CYP1A2 (Homo sapiens, UniProt P05177); experiment: Inhibition of CYP1A2 (unknown origin) at 5 uM relative to control; type: ADME
T3 sequence (P05177 whole entry): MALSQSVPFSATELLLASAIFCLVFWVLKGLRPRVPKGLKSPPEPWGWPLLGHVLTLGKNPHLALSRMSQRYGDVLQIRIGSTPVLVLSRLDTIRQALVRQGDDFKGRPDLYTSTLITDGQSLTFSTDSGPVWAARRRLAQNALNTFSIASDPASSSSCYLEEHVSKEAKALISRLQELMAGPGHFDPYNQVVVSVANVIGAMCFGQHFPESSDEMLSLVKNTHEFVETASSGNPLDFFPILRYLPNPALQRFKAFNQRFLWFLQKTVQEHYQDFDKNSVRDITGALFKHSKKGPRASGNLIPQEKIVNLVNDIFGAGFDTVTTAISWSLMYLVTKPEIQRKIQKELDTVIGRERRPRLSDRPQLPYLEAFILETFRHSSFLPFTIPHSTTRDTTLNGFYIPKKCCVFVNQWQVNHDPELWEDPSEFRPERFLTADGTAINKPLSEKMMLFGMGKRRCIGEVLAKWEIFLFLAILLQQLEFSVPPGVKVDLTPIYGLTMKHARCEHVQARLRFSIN

CYP2D6 = CYP2D6 (Homo sapiens, UniProt P10635); experiment: Inhibition of CYP2D6 (unknown origin) at 5 uM relative to control; type: ADME
CYP3A4 = CYP3A4 (Homo sapiens, UniProt P08684); experiment: Inhibition of CYP3A4 (unknown origin) at 5 uM relative to control; type: ADME
[5] = Protein binding in rat plasma at 5 uM; type: ADME, cell-free; conditions: read-out: PPB (converted)
[6] = Thermodynamic solubility of the compound in pH 2 solution; type: physicochemical; conditions: read-out: Therm_solubility
[7] = Thermodynamic solubility of the compound in pH 4 solution; type: physicochemical; conditions: read-out: Therm_solubility
[8] = Thermodynamic solubility of the compound in pH 7.4 solution; type: physicochemical; conditions: read-out: Therm_solubility
[9] = AUC (0 to t) in Wistar rat at 3 mg/kg, iv by LC-Ms/MS analysis; type: ADME, organism-based; conditions: in vivo
Procedure, shortened: (§1)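 Male Wistar rats (230 ± 15 g), fasted overnight with water available. IV dose of 3 mg/kg given by tail vein as a solution (0.6 mg/mL, 5 mL/kg). PO dose of 5 mg/kg given by gavage as a suspension. Blood was collected into K2EDTA at 0.008 (IV only) to 24 h and plasma was spun off. Samples were precipitated with acetonitrile and run on LC/MS/MS. Parameters came from non-compartmental analysis of individual animals, mean of n = 4.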

[10] = Volume of distribution at steady state in Wistar rat at 3 mg/kg, iv by LC-Ms/MS analysis; type: ADME, organism-based; conditions: in vivo, read-out: Vdss
Procedure, shortened: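 Male Wistar rats (230 ± 15 g), fasted overnight with water available. IV dosing at 3 mg/kg by tail vein as solution (0.6 mg/mL, 5 mL/kg). PO dosing at 5 mg/kg by oral gavage. Serial blood sampling into K2EDTA from 0.008 (IV only) to 24 h. Plasma precipitated with acetonitrile containing internal standard and analysed by LC/MS/MS. Non-compartmental parameters calculated per animal; values are means of n = 4.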

[11] = Clearance in Wistar rat at 3 mg/kg, iv by LC-Ms/MS analysis; type: ADME, organism-based; conditions: in vivo; procedure, shortened: as §1
[12] = Elimination half life in Wistar rat at 3 mg/kg, iv by LC-Ms/MS analysis; type: ADME, organism-based; conditions: in vivo, read-out: beta t1/2 (converted); procedure, shortened: as §1

CYP2D6, sequence (P10635 whole entry): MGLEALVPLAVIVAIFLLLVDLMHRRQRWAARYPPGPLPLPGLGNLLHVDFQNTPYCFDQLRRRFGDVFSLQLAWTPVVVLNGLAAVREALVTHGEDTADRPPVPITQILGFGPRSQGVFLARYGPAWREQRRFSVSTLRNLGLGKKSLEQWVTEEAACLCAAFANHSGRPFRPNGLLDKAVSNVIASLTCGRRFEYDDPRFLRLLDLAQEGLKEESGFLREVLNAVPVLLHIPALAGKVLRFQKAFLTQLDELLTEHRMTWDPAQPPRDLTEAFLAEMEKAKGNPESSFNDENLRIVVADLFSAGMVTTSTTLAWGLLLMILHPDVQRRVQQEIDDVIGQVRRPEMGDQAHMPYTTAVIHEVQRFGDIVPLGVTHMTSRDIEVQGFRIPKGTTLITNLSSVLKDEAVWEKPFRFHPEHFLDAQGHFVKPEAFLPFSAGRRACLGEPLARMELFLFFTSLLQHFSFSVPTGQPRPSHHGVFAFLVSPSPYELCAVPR
Adenosine receptor A2a, sequence (P29274 whole entry): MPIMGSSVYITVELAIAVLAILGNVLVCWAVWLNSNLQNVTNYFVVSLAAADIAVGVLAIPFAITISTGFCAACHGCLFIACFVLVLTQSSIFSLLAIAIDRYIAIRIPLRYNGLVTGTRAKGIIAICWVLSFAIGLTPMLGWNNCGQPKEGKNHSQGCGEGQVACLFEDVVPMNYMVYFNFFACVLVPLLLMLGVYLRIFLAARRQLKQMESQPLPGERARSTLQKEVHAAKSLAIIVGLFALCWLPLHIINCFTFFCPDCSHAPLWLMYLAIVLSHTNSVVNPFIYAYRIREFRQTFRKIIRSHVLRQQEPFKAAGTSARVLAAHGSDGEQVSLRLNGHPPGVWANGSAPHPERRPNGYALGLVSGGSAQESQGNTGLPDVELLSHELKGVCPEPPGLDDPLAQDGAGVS
CYP3A4, sequence (P08684 whole entry): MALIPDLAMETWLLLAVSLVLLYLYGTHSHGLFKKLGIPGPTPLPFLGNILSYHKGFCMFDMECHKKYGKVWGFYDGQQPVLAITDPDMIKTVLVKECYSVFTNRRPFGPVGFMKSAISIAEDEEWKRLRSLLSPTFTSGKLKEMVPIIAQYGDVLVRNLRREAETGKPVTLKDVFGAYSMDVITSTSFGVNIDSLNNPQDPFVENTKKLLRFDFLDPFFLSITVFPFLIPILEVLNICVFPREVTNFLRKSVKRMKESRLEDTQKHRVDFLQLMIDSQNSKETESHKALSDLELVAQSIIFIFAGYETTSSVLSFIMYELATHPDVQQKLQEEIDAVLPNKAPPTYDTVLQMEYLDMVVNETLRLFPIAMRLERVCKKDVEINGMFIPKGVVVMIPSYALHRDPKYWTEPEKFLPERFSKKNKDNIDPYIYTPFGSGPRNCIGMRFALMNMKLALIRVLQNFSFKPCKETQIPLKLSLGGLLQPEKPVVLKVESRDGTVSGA

Ki (Adenosine receptor A1)	Ki (Adenosine receptor A2a)	Ki (Adenosine receptor A2b)	Drug metabolism (Liver [1])	Drug metabolism (Liver [2])	remaining at 0.5 h [3]	remaining at 0.5 h [4]	inhibition at 5 µM (CYP1A2)	inhibition at 5 µM (CYP2D6)	inhibition at 5 µM (CYP3A4)	fraction unbound at 5 µM [5]	solubility thermodynamic [6]	solubility thermodynamic [7]	solubility thermodynamic [8]	AUC(0-t) [9]	Vd [10]	clearance [11]	half-life [12]	SMILES
23 nM	> 10000 nM	> 10000 nM	0.08 nmol/min/mg	0.05 nmol/min/mg	75%	82%	7%	10%	34%	0.01	77 µM (≈ 28.8 µg/mL)	23 µM (≈ 8.61 µg/mL)	17 µM (≈ 6.36 µg/mL)	10.2 µM·h	1.73 L/kg	13.6 mL/min/kg	124 min	CCCn1c(Oc2ccc(F)c(F)c2)nc2nc(C3CCCC3)[nH]c2c1=O
6.6 nM	2000 nM	560 nM	0.07 nmol/min/mg	0.06 nmol/min/mg	78%	79%	0%	0%	0%	0.23	2150 µM (≈ 761 µg/mL)	43 µM (≈ 15.2 µg/mL)	38 µM (≈ 13.4 µg/mL)	2.7 µM·h	2 L/kg	55 mL/min/kg	30 min	CCCn1c(Oc2cccnc2C)nc2nc(C3CCCC3)[nH]c2c1=O
16 nM	≥ 10000 nM	650 to 690 nM	0.05 nmol/min/mg	0.03 nmol/min/mg	82%	97%	0%	1%	5%	0.05	614 µM (≈ 216 µg/mL)	63 µM (≈ 22.2 µg/mL)	54 µM (≈ 19 µg/mL)	3.53 µM·h	1.2 L/kg	39.2 mL/min/kg	29.4 min	CCCn1c(-c2cccc(OC)c2)nc2nc(C3CCCC3)[nH]c2c1=O
